Assay results as given in ChEMBL document CHEMBL2331076, “Pyridone alkaloids from a marine-derived fungus, Stagonosporopsis cucurbitacearum, and their activities against azole-resistant Candida albicans” (2013).
Values after ≈ are worked out from the molar mass of the structure shown.

Experiments:
Format in all cases: functional
Nakaseomyces glabratus = test: Antifungal activity against Candida glabrata J 92 by CLSI M27-A2 microdilution method
Outline: (§1)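 Broth microdilution per CLSI M27-A2, run in triplicate. Panel: azole-resistant C. albicans J2-36 (resistant to fluconazole, itraconazole, voriconazole), azole-sensitive C. albicans J1-97, C. glabrata J-92, Cryptococcus neoformans MPU-B. Quality control was run on each testing day with reference strains, including C. albicans ATCC 90028.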

Candida albicans [1] = test: Antifungal activity against azole-resistant Candida albicans J2-36 by CLSI M27-A2 microdilution method
Cryptococcus neoformans = test: Antifungal activity against Cryptococcus neoformans MPU-B by CLSI M27-A2 microdilution method; outline: as §1
Candida albicans [2] = test: Antifungal activity against azole-sensitive Candida albicans J1-97 by CLSI M27-A2 microdilution method; outline: as §1

Structure (SMILES)	MIC (Nakaseomyces glabratus)	MIC (Candida albicans [1])	MIC (Cryptococcus neoformans)	MIC (Candida albicans [2])
C[C@@H]1CC[C@H]2[C@H](C(=O)c3c(O)c([C@]4(O)CCC(=O)[C@@H]5O[C@@H]54)cn(O)c3=O)[C@H](C)C=C[C@@H]2C1 [DIDYMELLAMIDE A]	3.1 µg/mL (≈ 6.99 µM)	3.1 µg/mL (≈ 6.99 µM)	1.6 µg/mL (≈ 3.61 µM)	3.1 µg/mL (≈ 6.99 µM)
C[C@@H]1CC[C@H]2[C@H](C(=O)c3c(O)c(C4(O)CCC(=O)CC4O)c[nH]c3=O)[C@H](C)C=C[C@@H]2C1 (stereo partly specified) [DIDYMELLAMIDE D]	> 25 µg/mL	> 25 µg/mL	> 25 µg/mL	> 25 µg/mL
C[C@@H]1CC[C@H]2[C@H](C(=O)c3c(O)c(-c4ccc(O)cc4)c[nH]c3=O)[C@H](C)C=C[C@@H]2C1 [DIDYMELLAMIDE B]	> 25 µg/mL	> 25 µg/mL	6.3 µg/mL (≈ 16 µM)	> 25 µg/mL
C[C@@H]1CC[C@H]2[C@H](C(=O)c3c(O)c(C4(O)C=CC(=O)CC4)c[nH]c3=O)[C@H](C)C=C[C@@H]2C1 (stereo partly specified) [DIDYMELLAMIDE C]	> 25 µg/mL	> 25 µg/mL	> 25 µg/mL	> 25 µg/mL
